Bioassay records: PubChem, several laboratories
Compounds with a hit are over-represented: about 2.3% of the library has one in this group of screens.
PPC-1+TRAIL kill = compounds killing PPC-1 cancer cells with TRAIL present, primary screen, TRAIL potentiator project, ATPLite luminescence, uHTS; PPC-1 cells + TRAIL, ATPLite viability luminescence; cell killing (% activity), % at 4 µM or 5 µM; 0.41% of 220,000 active; AID 1443, 2008;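 active = cell killing above 50% in the first pass at 4 µM, then a duplicate retest at 5 µM averaging 50% or more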;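 note: plate controls were cells with TRAIL plus DMSO for no effect and medium-only wells lacking cells for full effect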
STAT3 activator = IL-6 driven STAT3 reporter potentiators, primary screen, U3A cells, luciferase, luminescence, MLSCN library; AID 871, 2007; IL-6 STAT3-luciferase reporter; 100% = signal with IL-6 EC80 alone; activation (% of control), % at 5.6 µM; 0.91% of 190,000 active;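 active = activation above the screen-wide mean of compound activation plus 3 SD, cut at about 130% in these data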;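 note: 0% = background luminescence of wells with medium and substrate only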
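Material: STAT1-lacking human U3A cells, STAT3 luciferase reporter | Benchmarks: IL-6-only wells as 100% reference | Probe or stimulus: IL-6 (33 ng/mL) | Timing: Compound 1 h, then IL-6 6 h at 37 °C | Detection: Luminescence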
STAT3 inh = IL-6 driven STAT3 reporter inhibitors, primary screen, U3A cells, luciferase, luminescence, MLSCN library | IL-6 STAT3-luciferase reporter; host cell line lacks STAT1 | inhibition, % at 5.5 µM | 0.89% of 190,000 active;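 active = inhibition above the mean inhibition across all screened compounds plus 3 SD, cut at about 44% in these data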;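 note: 0% = DMSO only wells and 100% = 100 µM nifuroxazide control wells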
C8 TRAIL sens = viability loss with TRAIL in NB7+C8 cells, primary screen, TRAIL sensitizer project, cell-based, ATPlite luminescence; inhibition (viability loss, TRAIL sensitization), % at 10 µM; 1% of 360,000 active;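 active = compounds causing at least 50% loss of cell viability in the single-dose screen, relative to plate controls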
STAT1 blocker = STAT1 signaling inhibitors, primary screen, cell-based, HTS, luciferase reporter; NIH 3T3 STAT1-luciferase reporter, IFN-gamma, luminescence; inhibition, % at 5.5 µM; 0.35% of 200,000 active;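 active = inhibition above a set limit, the mean inhibition across all tested compounds plus 3 SD, cut at about 34% in these data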;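 note: 0% = IFN-gamma with DMSO and 100% = IFN-gamma with 300 µM nifuroxazide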
HSP90 refold inh = HSP90 inhibitors, primary screen, cell lysate, luminescence; AID 1789, 2009; Heat shock protein HSP 90 (rabbit reticulocyte lysate; luciferase refolding); inhibition, % at 5.6 µM; 0.91% of 290,000 active; Rabbit reticulocyte lysate, luciferase refolding luminescence, 3 h;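 active = inhibition above the screen-wide mean plus 3 SD, computed separately per campaign, cut at about 16% in these data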;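 note: 0% = DMSO wells and 100% = 60 µM geldanamycin wells; inhibitors lower the luminescence because luciferase stays unfolded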
* marks the source's active call; other numbers are inactive results; nt = no result shown.

SMILES	PPC-1+TRAIL kill	STAT3 activator	STAT3 inh	C8 TRAIL sens	STAT1 blocker	HSP90 refold inh
CC(=O)c1c(C)[nH]c(C(=O)OCCCCN2C(=O)c3ccccc3C2=O)c1C	13.7	31.8	86.5*	21.4	33.1	-1.3
Cn1c(CC2C(=O)Nc3ccc(Br)cc32)nc2ccccc2c1=O (stereo not given)	-0.9	133.4*	-35.6	-2.0	14.1	2.6
CCCCn1c(CCC)nc([N+](=O)[O-])c1Sc1ccc(Cl)cn1	7.5	94.7	9.1	7.3	34.2*	-3.5
N#Cc1c(-c2ccc(F)cc2)nc2n(c1=O)CCS2	-12.0	97.0	9.3	-4.4	4.1	1.4
Cc1ccc(-c2cc(=O)c3cc(F)ccc3[nH]2)cc1	8.6	106.1	-10.1	33.3	-4.1	1.8
CN(C)/C=N/C1=C(C#N)C(c2ccc(Br)cc2)c2ccc3ccccc3c2O1 (stereo not given)	nt	nt	nt	8.0	nt	16.8*
Cc1nn(-c2ccccc2Cl)c(Cl)c1/C=N/Nc1nc2ccccc2s1	46.5	39.1	73.2*	55.6*	33.8	5.2
CCN(CC)S(=O)(=O)c1cccc(NC(=O)Nc2cccc(C(F)(F)F)c2)c1	5.6	89.8	18.8	65.3*	-1.7	-2.9
O=C1Nc2ccc(S(=O)(=O)NCCCO)c3cccc1c23	nt	nt	nt	1.9	nt	-2.5
CNC(=O)c1c(NC(=O)C2=COCCO2)sc2c1CCC(C)C2 (stereo not given)	nt	nt	nt	-1.3	nt	-4.6
O=C(c1cc(-c2cccs2)nc2ccccc12)N1CCN(CCO)CC1	nt	nt	nt	7.1	nt	nt
Cc1ccc(C2=NS(=O)(=O)N(C)C(C(=O)NCc3ccccn3)=C2)cc1	nt	nt	nt	-21.0	nt	-2.0
Cc1ccc[n+](CC(=O)N2CCCc3ccccc32)c1	10.9	109.0	-8.2	7.8	1.2	1.3
CCOC(=O)N1CCN(C(=O)C(C)N(c2ccc(Oc3ccccc3)cc2)S(C)(=O)=O)CC1 (stereo not given)	32.5	92.9	12.7	5.6	-1.5	-1.0
COC(=O)c1ccccc1-n1c(C)nc(=O)c(-c2ccccc2)c1C	nt	nt	nt	-10.9	nt	-0.6
N#C/C(=C/c1cccs1)c1nc2ccccc2[nH]1	36.7	108.2	-7.1	26.7	-50.1	-4.9
Fc1cccc2sc(Nc3nnc(-c4ccccc4)o3)nc12	40.4	106.6	-0.4	52.5*	-13.6	-1.4
COc1ccc(-c2noc(-c3ccccc3F)n2)cc1	-7.4	91.1	15.7	33.5	-22.2	-0.1
COc1ccc(/C=C/C(=O)c2ccc3c(c2)OCO3)c(OC)c1	49.1	97.6	7.2	56.3*	-33.1	-4.9
Cc1nc2ccc(NC(=O)Cc3cccc(F)c3)cc2s1	3.0	99.6	2.5	2.7	-16.0	1.4
c1coc(-c2nnc(-c3ccc4c(c3)OCO4)o2)c1	26.6	82.2	24.5	nt	-35.8	6.2
COc1ccc(C(=O)N2CCN=C2SC)cc1OC	5.4	101.4	2.5	-7.9	3.2	-3.2
O=C(CC1CCCCC1)c1c(O)c2ccccc2oc1=O	-1.7	95.9	10.4	54.2*	1.6	1.0
CC(=NNc1ccc2ccccc2n1)c1ccccc1O	nt	nt	nt	76.9*	nt	nt
O=c1c2ccccc2oc2ccc(C#CC3(O)CCCCC3)cc12	nt	nt	nt	86.8*	nt	nt
SMILES	PPC-1+TRAIL kill	STAT3 activator	STAT3 inh	C8 TRAIL sens	STAT1 blocker	HSP90 refold inh
CC1(CSc2ccccc2)CC(=O)N1 (stereo not given)	nt	nt	nt	-19.1	nt	nt
O=C(NNC1=NS(=O)(=O)c2ccccc21)c1ccc([N+](=O)[O-])cc1	nt	nt	nt	60.5*	nt	3.4
Cc1ccc(S(=O)(=O)CC(CN2CCCCC2)N2CCCCC2)cc1 (stereo not given)	21.3	111.7	-7.2	4.7	33.0	0.6
CCOC(=O)c1c(N)sc(C(=O)Nc2ccccc2)c1C	46.2	67.0	40.7	63.2*	-8.3	8.5
Cc1cccc(NC(=O)CNC(=O)Cn2ncc(Cl)c(Cl)c2=O)c1C	nt	nt	nt	74.3*	nt	nt
C#CCSc1nnc(-c2ccc(C)cc2)o1	17.2	84.0	20.4	90.1*	-31.2	3.7
Clc1cc(Sc2ccc(Br)cc2)nnc1-c1ccccc1	25.0	138.5*	-47.5	3.6	1.9	0.1
CC(C)C[C@H]1CN(CCCC[C@H]2CNC(=O)C(=O)N2CC2CCCCC2)C(=O)C(=O)N1CCC1CCCCC1	nt	nt	nt	20.9	nt	nt
CC(C)N=c1cc2n(-c3ccc(Cl)cc3)c3ccccc3nc-2cc1Nc1ccc(Cl)cc1	nt	nt	nt	80.6*	nt	nt
COc1ccc(CCNC(=O)CSc2nnnn2Cc2ccc3c(c2)OCO3)cc1OC	-20.3	104.3	3.9	-2.9	1.4	-1.2
CC(=O)c1ccc(NC(=O)CCC(=O)OCC(F)(F)C(F)F)cc1	28.1	97.0	8.7	2.2	-3.0	16.6*
Nc1c(-c2ccccc2)cnc2c(-c3ccccc3)cnn12	nt	nt	nt	83.7*	nt	14.8
Cc1cc(=O)oc2cc(OCC(=O)N3CCCC(C)C3)ccc12 (stereo not given)	6.6	99.6	6.9	-7.8	2.4	1.9
COc1ccc(-n2nc(C(=O)NCC(=O)NC3CCCC(C)C3C)c3ccccc3c2=O)c(OC)c1 (stereo not given)	nt	nt	nt	-10.1	nt	-0.4
Nc1nc(-c2ccc(C(=O)O)cc2)cs1	15.6	104.8	-3.3	-8.1	-1.6	1.8
COc1ccc(OC)c(C(=O)COC(=O)C2CC3CCCC(C2)C3=O)c1 (stereo not given)	-6.5	102.0	-2.5	7.3	6.4	9.5
CCC(C)(C)C1CCc2[nH]nc(C(=O)N/N=C(\C)c3ccco3)c2C1 (stereo not given)	21.8	nt	nt	32.2	nt	11.7
Cc1ccc(-n2nc(C)cc2NC(=O)CC#N)cc1	18.5	99.5	7.3	3.6	5.8	-1.9
Cc1cc(Cl)n2ncc(-c3ccccc3)c2n1	21.8	nt	nt	91.0*	nt	5.1
Cc1ccnc(NC(=O)/C=C/c2cccs2)c1	67.5*	74.8	28.8	79.2*	-40.3	1.9
COc1cc(C(=O)Oc2ccccc2/C=N/NC(=O)c2ccc(C)cc2)cc(OC)c1OC	46.8	87.1	16.6	50.1*	-21.9	-2.0
Cc1ccccc1-c1cc(C(=O)Nc2sc(C)c(C)c2C(N)=O)c2ccccc2n1	26.7	125.6	-30.5	39.5	11.8	3.2
CCC(=O)Nc1sc2c(c1C(N)=O)CCN(C(C)=O)C2	nt	94.6	6.8	3.5	-2.2	-1.9
O=C(NC(=S)Nc1ccccn1)c1ccc([N+](=O)[O-])cc1	12.7	102.4	-5.2	46.6	-91.9	-2.0
CCC(C(=O)O/N=C(\N)c1ccccc1)c1ccccc1 (stereo not given)	10.9	96.2	6.2	71.4*	-3.5	1.5
O=C(Oc1ccc(Br)cc1C(=O)/C=C/c1ccccc1F)c1ccco1	nt	140.3*	-39.2	24.4	-1.0	4.1
COC(/C=C/Nc1ccc(C)cc1)=C(C#N)C#N	-8.9	135.8*	-37.3	0.1	0.5	-1.8
